Test results published in publication PMC5668626 (Biochemistry and Biophysics Reports, 2015).

Legend:
[1] = target: T1, PfP2-tetramer (Plasmodium falciparum P2, recombinant) (Plasmodium falciparum, UniProt O00806); experiment: isothermal titration calorimetry; type: binding
T1 sequence (O00806 1-112): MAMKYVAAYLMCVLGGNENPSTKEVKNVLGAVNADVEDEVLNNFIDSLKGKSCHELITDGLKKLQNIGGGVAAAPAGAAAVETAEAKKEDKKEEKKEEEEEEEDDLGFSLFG
Method in brief: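 Recombinant PfP2 tetramer (0.075 mM) in the sample cell, with buffer in the reference cell, at pH 7.4 and 25 °C. The hydrophobic dye ligand (15 mM, syringe) was added in 50 injections of 5 μl, each lasting 10 s and spaced 4 min apart, with stirring. Titration heats were fitted to a binding model for K, ΔH, ΔS and n.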

[2] = target: Plasmodium falciparum P2 (recombinant) (Plasmodium falciparum); experiment: SEC

Compound	Kd [1] [µM]	stoichiometry N [2]
O=S(=O)(O)c1cccc2cccc(Nc3ccccc3)c12 [ANS]	102	
Plasmodium falciparum P2 (recombinant) (natural protein)		4
